Laboratory results taken from ChEMBL document CHEMBL1136783, “New cytotoxic and water-soluble bis(2-phenylazopyridine)ruthenium(II) complexes” (J Med Chem, 2003).

Columns and labels:
A2780 [1] = experiment: Cytotoxicity against human ovarian carcinoma A2780 cell line; format: functional, cell-based
Method in brief: (§1)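 Cells kept in log-phase DMEM with 10% fetal calf serum, penicillin/streptomycin and Glutamax. Seeded at 2000 cells/well and allowed 48 h adhesion at 37 °C, 5% CO2. Exposed 72 h to compound diluted from a DMSO stock into complete medium, final 0.01 to 0.0001 mg/mL, in quadruplicate. Vehicle control contained 1% DMSO. Proliferation read by MTT (1 h, DMSO solubilization, OD 590 nm).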

A2780 [2] = experiment: Cytotoxicity against human ovarian carcinoma A2780cisR cell line; format: functional, cell-based; method in brief: as §1

| Substance | IC50 (A2780 [1]) [µM] | IC50 (A2780 [2]) [µM] |
| --- | --- | --- |
| CARBOPLATIN | 8.2 | 41.6 |
| CISPLATIN | 2.3 | 7.8 |
| alpha-[Ru(azpy)2(NO3)2] | 8.5 | 6.3 |
| alpha-[Ru(azpy)2(cbdca-O,O')] | 7.2 | 4.9 |
| alpha-[Ru(azpy)2(mal)] | 7.9 | 6.2 |
| alpha-[Ru(azpy)2Cl2] | 0.85 | 0.98 |
| beta-[Ru(azpy)2(NO3)2] CHCl3 | 9.7 | 12.1 |
| beta-[Ru(azpy)2Cl2] CHCl3 | 1.6 | 7.3 |
